Test [1] can be described thus: inhibitors of TNFa-induced NFkB p65 translocation, primary screen, imaging, HUVEC, MLSMR starter and 10KST1 sets (AID 438;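 active = inhibition above 20% together with a positive visual image hit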;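 also: compound added about 3h40 before a 20 min TNFalpha stimulation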;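 as to inhibition: signal is the nuclear over cytoplasmic p65 intensity ratio per well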). To be noted: HUVEC TNFa-induced p65 nuclear translocation; cell count: measured here: nuclei count (cytotoxicity indicator), at 2.08 µM; inhibition: at 2 µM, stronger effect = higher value, 0% TNFa-plus-vehicle, 100% no-TNFa wells.
Test [2] is described as follows: inhibitors of mutant huntingtin aggregation, primary screen, imaging, exon1htt(103Q)mCFP cells, high-content imaging (AID 483).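 Also: compound exposure lasted 3 days before fixation.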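 As to nuclei count: percent of the per-plate median nuclei count of sample wells.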 To be noted: exon1htt(103Q)mCFP cell line, aggregate imaging, at 2 µM; inhibition of aggregation: stronger effect = higher value; nuclei count: measured here: cell count, toxicity.
Test [3] can be described thus: inhibitors of E-selectin induction by TNFa, primary screen, imaging, HUVEC, immunofluorescence, MLSMR starter and 10KST1 sets (AID 487;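 active = visually confirmed hit in the image check and inhibition above 20%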;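 as to inhibition: signal is fraction of cell area covered by stained E-selectin grains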;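 as to nuclei count: 100% = median nuclei count of all wells on the same plate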). To be noted: HUVEC TNFalpha-induced E-selectin immunofluorescence imaging, at 2 µM; inhibition: stronger effect = higher value; nuclei count: measured here: cell number, toxicity.
Test [4] has as its target Voltage-gated potassium channel subunit beta-2 (Rattus norvegicus) (UniProt P62483). Nature of the test: KvBeta enzyme negative modulators, primary screen, biochemical, NADPH fluorescence (AID 622;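 active = fluorescence slope higher than the sample average by over 3 SD, cut at about -0.22 in these data, passing the limit was not always enough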;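 also: slope of raw intensity against log time taken from 70 to 1610 s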). As to conditions: recombinant KvBeta, 4-cyanobenzaldehyde reduction, at 10 µM, stronger effect = higher value.
Test [5] has the same target. The test can be described thus: KvBeta positive modulators, primary screen, biochemical, NADPH fluorescence (AID 623;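 active = NADPH fluorescence slope more negative than the mean of all samples by about 3 SD, 99.7% confidence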;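 also: fluorescence intensity change per second fitted from 20 to 320 s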). To be noted: Recombinant KvBeta, NADPH fluorescence decrease slope, 10 min; at 10 µM; stronger effect = lower value.
The target in test [6] is Alpha-2C adrenergic receptor (Homo sapiens) (UniProt P18825). Nature of the test: modulators of alpha2C/GIRK thallium flux, primary screen, cell-based, HEK293 alpha2C/GIRK1/2 (AID 624;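 active = fluorescence slope after compound addition differing from the mean of all screened samples at 99.7% confidence, in either direction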;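 also: slope of fluorescence ratio to pre-addition baseline per second over 15 to 24 s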). To be noted: thallium flux BTC fluorescence, at 10 µM, actives lie on both sides.
Chain of Alpha-2C adrenergic receptor (Homo sapiens) (P18825 whole entry, looked up): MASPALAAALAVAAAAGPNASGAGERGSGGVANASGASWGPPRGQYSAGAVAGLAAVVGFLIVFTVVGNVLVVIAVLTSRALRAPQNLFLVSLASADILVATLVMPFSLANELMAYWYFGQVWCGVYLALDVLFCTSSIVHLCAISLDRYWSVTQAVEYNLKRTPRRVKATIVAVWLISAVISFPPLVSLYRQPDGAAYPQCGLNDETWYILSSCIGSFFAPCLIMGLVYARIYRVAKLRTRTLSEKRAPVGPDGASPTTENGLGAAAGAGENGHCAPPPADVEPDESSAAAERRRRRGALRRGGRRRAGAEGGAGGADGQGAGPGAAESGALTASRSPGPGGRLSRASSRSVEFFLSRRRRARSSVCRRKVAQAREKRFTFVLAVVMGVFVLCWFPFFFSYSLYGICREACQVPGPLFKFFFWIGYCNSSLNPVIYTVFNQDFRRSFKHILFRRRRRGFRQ
The nature of test [7]: inhibitors of larval lipid processing in zebrafish, primary screen, whole organism, PED6 fluorescence, gall bladder and intestine (AID 686;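 active = a full or partial loss of lipid-probe fluorescence in the fish gall bladder, intestine or both, judged by eye; inactive = no fluorescence loss, or compound toxic to the fish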;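 also: larvae 5 to 7 days old with five fish per well; signal comes from phospholipase A2 cleavage of quenched PED6 carried via bile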). As to conditions: Zebrafish larvae PED6 lipid processing, fluorescence scoring; screened at 20 µM (by protocol). Summed up: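 system = live zebrafish larvae aged 5-7 days, whole organism | probe or stimulus = ingested quenched lipid PED6 at 100 nM | doses = 20 µM single dose | timing = overnight exposure | detection = fluorescence microscopy with visual scoring of gall bladder and intestine | read-out = visual per-well fluorescence inhibition score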

Test [8] in a line: inhibitors of Sendai virus-induced IRF3 signaling, primary screen, TLR/RLR signaling modifier project, cell-based, Sendai virus stimulus, luciferase, 10K MLSCN set (AID 602276;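 active = inhibition at or above 50% at 10 µM; inactive = inhibition below 50%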;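 also: firefly luciferase from ISG56 promoter only with Renilla not read in this screen; 0% = Sendai virus plus DMSO and 100% = medium plus DMSO without virus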). To be noted: HEK293 RL24 IRF3 luciferase reporter, at 10 µM, stronger effect = higher value.
Test [9] in a line: inhibitors of poly I:C-induced TLR3 signaling, primary screen, cell-based, poly I:C stimulus, luciferase, 10K MLSCN set (AID 602277;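 active = inhibition of the reporter signal at or above 50%; inactive = inhibition below 50%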). As to conditions: HEK293-TLR3 RL24 IRF3 luciferase reporter, at 10 µM, stronger effect = higher value.

Activity calls are given as the source filed them.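 The calls were made as follows, unless noted: active = visual image review flags a hit and inhibition of aggregation exceeds 20%; inconclusive = visual hit but inhibition at or below 20%; inactive = no hit on visual image review.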

Chain of Voltage-gated potassium channel subunit beta-2 (Rattus norvegicus) (P62483 whole entry, looked up): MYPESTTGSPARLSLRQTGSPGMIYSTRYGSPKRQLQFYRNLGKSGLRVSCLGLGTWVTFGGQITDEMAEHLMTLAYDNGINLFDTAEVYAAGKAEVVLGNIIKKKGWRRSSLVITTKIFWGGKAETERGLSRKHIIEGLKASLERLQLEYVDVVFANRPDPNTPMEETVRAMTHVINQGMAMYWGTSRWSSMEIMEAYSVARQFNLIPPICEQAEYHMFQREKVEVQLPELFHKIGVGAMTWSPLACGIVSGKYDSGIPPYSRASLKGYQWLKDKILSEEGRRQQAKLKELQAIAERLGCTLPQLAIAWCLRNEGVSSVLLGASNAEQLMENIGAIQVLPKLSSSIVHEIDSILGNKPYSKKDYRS

Take `COc1ccccc1NC(=O)N(Cc1ccco1)Cc1cc2cccc(C)c2[nH]c1=O`: the cell count in [1] was found to be 333. The inhibition in [1] is -9.3% (inactive); in [3], 30.7% (inactive); in test [8] it was 8.12% (inactive); in test [9], -0.891% (inactive). For the same compound, the inhibition of aggregation in test [2] was 18.6% (inactive). Also, the nuclei count in [2] turned out to be 105%; in test [3], 89.2%. For the same compound, the fluorescence slope in test [4] is -0.347 (inactive). The NADPH fluorescence slope in test [5] is -5.6e-05 (inactive). In addition, the slope in [6] is 0.00419 (inactive). In addition, the result in [7] was inactive.

Take `COc1ccc(CN(CC(=O)NCC2CCCO2)C(=O)CCC(=O)Nc2cc(C)on2)cc1` (stereo unspecified): the cell count in test [1] amounted to 242. Also, the inhibition is 7.6% (inactive) in test [1], 13.1% (inactive) in test [3], -9.53% (inactive) in [8] and -6.1% (inactive) in test [9]. The inhibition of aggregation in test [2] was 7.1% (inactive). The nuclei count in [2] was determined as 89.3%; in test [3] it was 104%. In test [4], the fluorescence slope was -0.399 (inactive). Also, the NADPH fluorescence slope in test [5] was -1.6e-05 (inactive). The slope in test [6] was 0.00463 (inactive). Besides, the compound was classed as inactive in [7].

On to `CCN1C(=O)/C(=C/N(C)c2ccccc2)OC1=S`, for which the cell count in test [1] amounted to 592. The inhibition in test [1] is -12.2% (inactive); in [3], 34.8% (inactive); in test [8], -11.5% (inactive); in test [9] it was -64.8% (inactive). Besides, the inhibition of aggregation in test [2] was 12.1% (inactive). Besides, the nuclei count in test [2] was 84.4%; in test [3], 93.7%. Moreover, the fluorescence slope in [4] is -0.469 (inactive). The NADPH fluorescence slope in [5] was -5.3e-05 (inactive). The slope in [6] was 0.00485 (inactive). Further, the outcome in test [7] was inactive.

Turning to `O=C(Nc1cccc(OCC(=O)N2CCOCC2)c1)C1CCCCC1`, the cell count in test [1] worked out at 428. The inhibition in [1] was 4.9% (inactive); in [3], -22.9% (inactive); in test [8], 11.4% (inactive); in test [9], 12.7% (inactive). The inhibition of aggregation in [2] is 5.7% (inactive). The nuclei count in test [2] was determined as 95.1%; in test [3], 94.2%. For the same compound, the fluorescence slope in [4] is -0.471 (inactive). Moreover, the NADPH fluorescence slope in test [5] is -5.6e-05 (inactive). For the same compound, the slope in [6] was 0.0056 (inactive). For the same compound, in [7], the outcome was inactive.

`Cc1ccc2nc(C3CCN(CC(=O)N4CCCCCC4)CC3)[nH]c2c1`: the cell count in [1] stood at 579. For the same compound, the inhibition was -13.8% (inactive) in test [1], -39.2% (inactive) in test [3], 8.23% (inactive) in [8] and 13.7% (inactive) in [9]. For the same compound, the inhibition of aggregation in [2] is 2.2% (inactive). For the same compound, the values for the nuclei count in [2] and in test [3] were 101% and 111%, respectively. Also, in test [4], the fluorescence slope was -0.453 (inactive). In addition, in test [5], the NADPH fluorescence slope is -5.8e-05 (inactive). For the same compound, in test [6], the slope was 0.00562 (inactive). In [7], the outcome was “active; weak signal in gallbladder and intestine”.

Take `COc1cc(SC)ccc1C(=O)Nc1ccccc1C#N`: the cell count in [1] stood at 417. Also, the inhibition was 3.9% (inactive) in test [1], -147% (inactive) in test [3], -42.4% (inactive) in [8] and -61.5% (inactive) in [9]. Further, the inhibition of aggregation in [2] is -95.3% (inactive). The nuclei count turned out to be 2.1% in test [2] and 111% in test [3]. Also, the fluorescence slope in test [4] was -0.449 (inactive). In addition, the NADPH fluorescence slope in test [5] is -1.3e-05 (inactive). Moreover, the slope in [6] was 0.00527 (inactive). Further, the call in test [7] was inactive.

With `Cc1ccc2c(c1)CCCN2C(=O)c1ccc2c(c1)OCO2`, the cell count in test [1] was determined as 328. The inhibition in test [1] was -0.6% (inactive); in test [3], -117% (inactive); in test [8] it was 4.95% (inactive); in test [9], 4.76% (inactive). Further, in test [2], the inhibition of aggregation was -0.1% (inactive). Moreover, the nuclei count in [2] turned out to be 99.3%; in [3] it was 118%. For the same compound, in test [4], the fluorescence slope is -0.457 (inactive). Besides, the NADPH fluorescence slope in [5] was -5.1e-05 (inactive). In test [6], the slope was 0.00431 (inactive). For the same compound, in test [7], the result was inactive.

As for `COc1ccc(Cl)c(NC(=O)NCCN2CCN(c3ccccc3)CC2)c1`, the cell count in test [1] came out at 410. In addition, the inhibition is 1.8% (inactive) in test [1], -12.8% (inactive) in test [3], 15.2% (inactive) in test [8] and 23.5% (inactive) in test [9]. Besides, the inhibition of aggregation in test [2] is 1% (inactive). Besides, the nuclei count in test [2] is 99.5%; in test [3], 119%. Moreover, the fluorescence slope in test [4] is -0.29 (inactive). In addition, the NADPH fluorescence slope in [5] is -1.7e-05 (inactive). In addition, in test [6], the slope was 0.00501 (inactive). In test [7], the result was inactive.

With `CCOc1ccccc1N1CC(O)=C(c2nc3ccccc3s2)C1=N`, the cell count in [1] was 348. The inhibition in [1] was -0.8% (inactive); in [3], -69.5% (inactive); in test [8], -19.5% (inactive); in [9], 55.4% (active). In addition, in test [2], the inhibition of aggregation was 0.2% (inactive). The nuclei count in test [2] worked out at 97.7%; in test [3] it was 92%. Besides, the fluorescence slope in test [4] is -0.291 (inactive). For the same compound, the NADPH fluorescence slope in test [5] is -3.9e-05 (inactive). Besides, in test [6], the slope is 0.00531 (inactive). Further, the call in test [7] was inactive.

As for `O=C(Nc1sccc1C(=O)NCc1ccco1)c1cccnc1`, the cell count in test [1] worked out at 343. The inhibition in [1] was 2.1% (inactive); in test [3] it was -92.1% (inactive); in test [8], 5.47% (inactive); in [9] it was -21.6% (inactive). Also, the inhibition of aggregation in test [2] was -22.2% (inactive). The nuclei count in test [2] came to 103%; in test [3], 119%. Also, the fluorescence slope in test [4] is -0.461 (inactive). For the same compound, the NADPH fluorescence slope in [5] was -3.3e-05 (inactive). In addition, the slope in [6] is 0.00445 (inactive). The call in test [7] was inactive.

As for `Cc1cc(C(=O)CSc2nnc(-c3ccccc3)n2C)c(C)n1C`, the cell count in test [1] came out at 403. The inhibition in [1] was 4.4% (inactive); in test [3], -5.3% (inactive); in test [8], -0.894% (inactive); in test [9], 78.4% (active). Besides, the inhibition of aggregation in test [2] was 3.6% (inactive). For the same compound, the nuclei count in [2] came out at 88.2%; in test [3], 107%. Besides, the fluorescence slope in test [4] was -0.477 (inactive). In test [5], the NADPH fluorescence slope is -5.5e-05 (inactive). Moreover, in [6], the slope was 0.00512 (inactive). In addition, the call in test [7] was inactive.

Regarding `COc1cc(C(=O)OCc2cc3ccccc3[nH]c2=O)cc(OC)c1OC`, the cell count in [1] is 833. Further, the inhibition is -3.9% (inactive) in test [1], -38.9% (inactive) in [3], 17.4% (inactive) in test [8] and 18.2% (inactive) in [9]. Besides, the inhibition of aggregation in test [2] is -3.9% (inactive). For the same compound, the nuclei count was found to be 99.3% in test [2] and 102% in test [3]. Moreover, the fluorescence slope in [4] was -0.356 (inactive). Further, the NADPH fluorescence slope in test [5] is -4.1e-05 (inactive). Further, in test [6], the slope is 0.00585 (inactive). For the same compound, the outcome in [7] was inactive.

Consider `O=C(c1cc2nc(-c3ccco3)cc(C(F)(F)F)n2n1)N1CCN(c2ccccn2)CC1`, for which the cell count in [1] came out at 746. The inhibition in test [1] is -10.5% (inactive); in test [3], 32.7% (inactive); in test [8] it was 10.1% (inactive); in test [9] it was -6.91% (inactive). Besides, the inhibition of aggregation in [2] was 2.8% (inactive). For the same compound, the nuclei count is 101% in test [2] and 107% in test [3]. The fluorescence slope in test [4] is -0.357 (inactive). Further, the NADPH fluorescence slope in test [5] was -6.7e-05 (inactive). In addition, the slope in test [6] was 0.00309 (inactive). Besides, in [7], the call was inactive.

(Values after PubChem BioAssay.)
